Format in all cases: functional
For experiment [1], the system named is Mus musculus. Kind of experiment: Antitubercular activity (50 mg/kg) in the 31-day murine model. The method, boiled down:
(§1)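 Female Swiss mice (14–16 g), 10 per treated group and 20 infected controls, were infected i.v. with 0.1 mL of a 2 mg/mL M. tuberculosis H37Rv suspension. Oral dosing was in 0.5 mL 1.0% gum tragacanth, starting day 3 post-infection, twice daily, 5 days/week for 4 weeks. Percent survival was recorded at day 31; active meant survival consistently >80%.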

For experiment [2], the system named is Mus musculus. As to the kind of experiment: Antitubercular activity (25 mg/kg) in the 31-day murine model. The gist of the method: as §1
Experiment [3] concerns Mus musculus. As to the kind of experiment: Antitubercular activity (100 mg/kg) in the 31-day murine model. The method, boiled down: as §1
Experiment [4] has as its system Mus musculus. As to the kind of experiment: Antitubercular activity (12.5 mg/kg) in the 31-day murine model. The gist of the method: as §1
The test system of experiment [5] is Staphylococcus aureus. Kind of experiment: In vitro minimum inhibitory concentration against Staphylococcus aureus. The method, boiled down:
(§2)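 Compounds were dissolved in water, or in water with the minimum DMSO needed to keep them in solution, and tested by an established dilution method. A ">" prefix means the DMSO solvent blank was inhibitory at that level.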

The subject of experiment [6] is Proteus mirabilis. Kind of experiment: Minimum inhibitory dilution of medicated rat urine tested in vitro for antibacterial activity against Proteus mirabilis; Equal to 1:32.
The test system of experiment [7] is Proteus mirabilis. As to the kind of experiment: In vitro minimum inhibitory concentration against Proteus mirabilis. The gist of the method: as §2
The subject of experiment [8] is Mus musculus. Kind of experiment: Antitubercular activity (12.5 mg/kg) in the 31-day murine mice model. The gist of the method: as §1
Experiment [9] concerns Staphylococcus aureus. As to the kind of experiment: Minimum inhibitory dilution of medicated rat urine tested in vitro for antibacterial activity against Staphylococcus aureus; Equal to 1:8.
Experiment [10] relates to Mus musculus. As to the kind of experiment: Antitubercular activity (3.1 mg/kg) in the 31-day murine mice model. The method, boiled down: as §1
Experiment [11] has as its system Mus musculus. As to the kind of experiment: Antitubercular activity (6.25 mg/kg) in the 31-day murine mice model. The method, boiled down: as §1
Experiment [12] deals with Staphylococcus aureus. As to the kind of experiment: Minimum inhibitory dilution of medicated rat urine tested in vitro for antibacterial activity against Staphylococcus aureus; Equal to 1:64.
Experiment [13] concerns Proteus mirabilis. Kind of experiment: Minimum inhibitory dilution of medicated rat urine tested in vitro for antibacterial activity against Proteus mirabilis; Equals to 1:16.
Experiment [14] relates to Proteus mirabilis. Kind of experiment: Minimum inhibitory dilution of medicated rat urine tested in vitro for antibacterial activity against Proteus mirabilis; Equal to 1:192.
The test system of experiment [15] is Staphylococcus aureus. Kind of experiment: Minimum inhibitory dilution of medicated rat urine tested in vitro for antibacterial activity against Staphylococcus aureus; Equal to 1:128.
Where [16] appears, read: Staphylococcus aureus, read-out: MIC.
The mark [17] stands for this setting: Proteus mirabilis, read-out: MIC.

Values after ≈ are worked out from the molar mass of the structure shown.

`CC[C@@H](CO)NCCN[C@@H](CC)CO` [ETHAMBUTOL]: the Survival was determined as 90% in the experiment on Mus musculus [1], 30% in the experiment on Mus musculus [2], 100% in the experiment with Mus musculus [3] and 0% with Mus musculus [4].

As to `C1=CC(=Nn2cccc2)C=CC1=Nn1cccc1` [AZAROLE], the MIC in the experiment with Staphylococcus aureus [5] was above 62.5 µg/mL; in the experiment on Proteus mirabilis [7], above 125 µg/mL. Also, the MID in the experiment on Proteus mirabilis [6] came to 0.03125; in the experiment on Staphylococcus aureus [9] it was 0.125. Also, the Survival is recorded as 80% in the experiment with Mus musculus [8], 70% in the experiment with Mus musculus [10] and 100% in the experiment with Mus musculus [11].

For `Oc1ccc(Nn2cccc2)cc1`, the MIC was at most 7.8 µg/mL in the experiment on Staphylococcus aureus [5] (setting [16]) and 31.3 µg/mL (≈ 180 µM) with Proteus mirabilis [7] (setting [17]). The MID worked out at 0.01562 with Staphylococcus aureus [12] and 0.0625 in the experiment on Proteus mirabilis [13]. Besides, the results for the Survival in the experiment with Mus musculus [8], in the experiment with Mus musculus [10] and in the experiment with Mus musculus [11] were 100%, 0% and 100%, respectively.

As for `c1ccc(Nn2cccc2)cc1`, the MIC in the experiment on Staphylococcus aureus [5] (setting [16]) is 250 µg/mL (≈ 1580 µM); in the experiment with Proteus mirabilis [7] (setting [17]), above 125 µg/mL. Also, the MID is reported as 0.005208 in the experiment with Proteus mirabilis [14] and 0.00781 in the experiment on Staphylococcus aureus [15].

For the origin of these results see ChEMBL document CHEMBL1121743, “Synthesis and antibacterial activity of 1-(arylamino)-1H-pyrroles and 4-(1H-pyrrol-1-ylimino)-2,5-cyclohexadienes” (1981).
